Experimental data from ChEMBL document CHEMBL1133553, “Synthesis and transporter binding properties of bridged piperazine analogues of 1-[2-[bis(4-fluorophenyl)methoxy]ethyl]-4-(3-phenylpropyl)piperazine (GBR 12909)” (J Med Chem, 2000).

Tests used:
[1] = biological target: T1, Sodium-dependent serotonin transporter (Rattus norvegicus, UniProt P31652); experiment: Binding affinity for rat 5-hydroxytryptamine transporter.
Procedure, shortened: (§1)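 Drugs and blockers prepared in 55.2 mM sodium phosphate buffer, pH 7.4, with 1 mg/mL BSA. Radioligand prepared in the same buffer with chymostatin, leupeptin, EDTA and EGTA. Triplicate incubations ran 18-24 h at 4 °C (equilibrium) in 1 mL, then were filtered over GF/B filters presoaked in 2% polyethylenimine.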

[2] = biological target: T2, Sodium-dependent dopamine transporter (Rattus norvegicus, UniProt P23977); experiment: Binding affinity for rat Dopamine transporter.; procedure, shortened: as §1
[3] = biological target: T3, Monoamine transporters; serotonin & dopamine (Rattus norvegicus) (UniProt P31652+P23977); experiment: Ratio of reuptake of 5-HT to that of DA; format: functional
[4] = biological target: T1, Sodium-dependent serotonin transporter; experiment: Inhibition of [3H]5-HT reuptake in whole rat brain (minus cerebellum) homogenate.; format: functional, tissue-based
[5] = biological target: T3, Monoamine transporters; serotonin & dopamine (Rattus norvegicus); experiment: Ratio of binding affinity of 5-HT to that of DA; format: protein assay
[6] = biological target: T2, Sodium-dependent dopamine transporter; experiment: Inhibition of [3H]DA reuptake in rat caudate homogenate.; format: functional, tissue-based

T1 sequence (P31652 whole entry): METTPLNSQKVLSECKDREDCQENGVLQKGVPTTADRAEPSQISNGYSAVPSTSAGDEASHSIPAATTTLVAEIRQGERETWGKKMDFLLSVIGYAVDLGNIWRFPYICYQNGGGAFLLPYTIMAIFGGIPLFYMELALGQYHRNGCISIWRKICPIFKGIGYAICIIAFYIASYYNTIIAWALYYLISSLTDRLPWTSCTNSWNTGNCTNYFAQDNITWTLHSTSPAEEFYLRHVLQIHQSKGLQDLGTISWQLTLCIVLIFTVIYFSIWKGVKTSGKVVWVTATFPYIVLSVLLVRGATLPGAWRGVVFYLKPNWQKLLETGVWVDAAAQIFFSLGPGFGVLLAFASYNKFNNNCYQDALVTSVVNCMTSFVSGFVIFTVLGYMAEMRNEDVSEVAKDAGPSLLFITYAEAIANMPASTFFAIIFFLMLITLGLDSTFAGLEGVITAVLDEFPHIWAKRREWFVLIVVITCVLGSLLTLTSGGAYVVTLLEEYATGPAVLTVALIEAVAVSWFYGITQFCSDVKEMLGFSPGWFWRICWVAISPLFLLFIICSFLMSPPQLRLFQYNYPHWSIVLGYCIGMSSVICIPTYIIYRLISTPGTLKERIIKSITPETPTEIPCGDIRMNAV
T3 sequence (P23977 whole entry, looked up): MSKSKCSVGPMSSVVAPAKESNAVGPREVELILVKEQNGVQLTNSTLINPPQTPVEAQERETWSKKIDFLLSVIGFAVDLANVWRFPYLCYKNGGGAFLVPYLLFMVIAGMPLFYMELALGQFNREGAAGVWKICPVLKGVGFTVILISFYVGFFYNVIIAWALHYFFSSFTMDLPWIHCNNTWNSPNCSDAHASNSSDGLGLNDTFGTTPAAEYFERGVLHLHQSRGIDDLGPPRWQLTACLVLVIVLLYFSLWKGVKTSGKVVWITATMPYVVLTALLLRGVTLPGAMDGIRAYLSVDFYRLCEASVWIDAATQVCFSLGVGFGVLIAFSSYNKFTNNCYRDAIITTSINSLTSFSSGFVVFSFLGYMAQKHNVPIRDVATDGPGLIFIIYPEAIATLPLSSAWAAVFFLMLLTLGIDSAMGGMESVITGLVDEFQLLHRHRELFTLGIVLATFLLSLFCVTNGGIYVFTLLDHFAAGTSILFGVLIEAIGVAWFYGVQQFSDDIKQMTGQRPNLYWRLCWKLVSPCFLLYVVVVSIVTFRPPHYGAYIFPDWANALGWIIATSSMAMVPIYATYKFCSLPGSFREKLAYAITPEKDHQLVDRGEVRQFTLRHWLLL
T3 sequence (P31652 whole entry, looked up): as the sequence (P31652 whole entry) above
T2 sequence (P23977 whole entry): as the sequence (P23977 whole entry, looked up) above

Fc1ccc(C(OCCN2CC3CC2CN3CCCc2ccccc2)c2ccc(F)cc2)cc1 (stereo not given)
IC50 [1]: 203 nM | IC50 [2]: 127 nM | Ratio [3]: 1.5 | IC50 [4]: 173 nM | Ratio [5]: 1.6 | IC50 [6]: 113 nM

CN1C2CCC1CN(CCOC(c1ccc(F)cc1)c1ccc(F)cc1)C2
IC50 [1]: 705 nM | IC50 [2]: 8 nM | Ratio [3]: 93 | IC50 [4]: 898 nM | Ratio [5]: 88 | IC50 [6]: 9.6 nM

Fc1ccc(C(OCCN2CC3CCC(C2)N3Cc2cc3ccccc3[nH]2)c2ccc(F)cc2)cc1
IC50 [1]: 104 nM | IC50 [2]: 1.4 nM | Ratio [3]: 16 | IC50 [4]: 645 nM | Ratio [5]: 74 | IC50 [6]: 40 nM

c1ccc(CCCN2CC3CC2CN3CCOC(c2ccccc2)c2ccccc2)cc1 (stereo not given)
IC50 [1]: 720 nM | IC50 [2]: 223 nM | Ratio [3]: 5 | IC50 [4]: 912 nM | Ratio [5]: 3 | IC50 [6]: 198 nM

CN1CC2CC1CN2CCOC(c1ccccc1)c1ccccc1 (stereo not given)
IC50 [1]: 33000 nM | IC50 [2]: 1170 nM | Ratio [3]: 33 | IC50 [4]: 28000 nM | Ratio [5]: 29 | IC50 [6]: 830 nM

CN1CC2CC1CN2CCOC(c1ccc(F)cc1)c1ccc(F)cc1 (stereo not given)
IC50 [1]: 1700 nM | IC50 [2]: 121 nM | Ratio [3]: 17 | IC50 [4]: 2150 nM | Ratio [5]: 14 | IC50 [6]: 125 nM

c1ccc(CCCN2C3CCC2CN(CCOC(c2ccccc2)c2ccccc2)C3)cc1
IC50 [1]: 740 nM | IC50 [2]: 18 nM | Ratio [3]: 58 | IC50 [4]: 1390 nM | Ratio [5]: 42 | IC50 [6]: 24 nM

CN1C2CCC1CN(CCOC(c1ccccc1)c1ccccc1)CC2 (stereo not given)
IC50 [1]: 17000 nM | IC50 [2]: 307 nM | Ratio [3]: 6.6 | IC50 [4]: 6150 nM | Ratio [5]: 56 | IC50 [6]: 928 nM

Fc1ccc(C(OCCN2CC3CCC(C2)N3C/C=C/c2ccco2)c2ccc(F)cc2)cc1
IC50 [1]: 146 nM | IC50 [2]: 5.5 nM | Ratio [3]: 13 | IC50 [4]: 299 nM | Ratio [5]: 27 | IC50 [6]: 24 nM

Fc1ccc(C(OCCN2CC3CCC(C2)N3CCCc2ccccc2)c2ccc(F)cc2)cc1
IC50 [1]: 77 nM | IC50 [2]: 8.2 nM | IC50 [4]: 506 nM | IC50 [6]: 219 nM

c1ccc(CCCN2C3CCC2CN(CCOC(c2ccccc2)c2ccccc2)CC3)cc1 (stereo not given)
IC50 [1]: 1320 nM | IC50 [2]: 32 nM | Ratio [3]: 26 | IC50 [4]: 2300 nM | Ratio [5]: 41 | IC50 [6]: 87 nM

CN1C2CCC1CN(CCOC(c1ccc(F)cc1)c1ccc(F)cc1)CC2 (stereo not given)
IC50 [1]: 1900 nM | IC50 [2]: 89 nM | Ratio [3]: 47 | IC50 [4]: 1670 nM | Ratio [5]: 21 | IC50 [6]: 36 nM

Fc1ccc(C(OCCN2CC3CCC(C2)N3C/C=C/c2cccs2)c2ccc(F)cc2)cc1
IC50 [1]: 46 nM | IC50 [2]: 4 nM | Ratio [3]: 10 | IC50 [4]: 268 nM | Ratio [5]: 12 | IC50 [6]: 28 nM

Fc1ccc(C(OCCN2CC3CCC(C2)N3C/C=C/c2cccnc2)c2ccc(F)cc2)cc1
IC50 [1]: 395 nM | IC50 [2]: 12 nM | Ratio [3]: 40 | IC50 [4]: 968 nM | Ratio [5]: 33 | IC50 [6]: 24 nM

CN1C2CCC1CN(CCOC(c1ccccc1)c1ccccc1)C2
IC50 [1]: 6400 nM | IC50 [2]: 111 nM | Ratio [3]: 12 | IC50 [4]: 13700 nM | Ratio [5]: 58 | IC50 [6]: 1140 nM

c1ccc(C(OCCN2CCC3CCC(C2)N3)c2ccccc2)cc1 (stereo not given)
IC50 [1]: 6060 nM | IC50 [2]: 431 nM | Ratio [3]: 15 | IC50 [4]: 3960 nM | Ratio [5]: 14 | IC50 [6]: 260 nM

Fc1ccc(C(OCCN2CCC3CCC(C2)N3CCCc2ccccc2)c2ccc(F)cc2)cc1 (stereo not given)
IC50 [1]: 843 nM | IC50 [2]: 130 nM | Ratio [3]: 44 | IC50 [4]: 2080 nM | Ratio [5]: 6.5 | IC50 [6]: 47 nM
